Published values pooled from the literature.
Each line is one published result; the experiments were not run side by side. pIC50: −log10 of the molar value. Values after ≈ are worked out from the molar mass of the structure shown.

C[C@@H](O)[C@H]1C(=O)N2C(C(=O)O)=C(SCCN=CN)C[C@H]12 — MIC (Enterococcus faecalis; microbial growth; VRE; drug-resistant strain): < 1 µg/mL
C=C(CN(C(=O)c1c(C(F)F)nn(C)c1F)C1CC1)c1ccc(Cl)cc1Cl — EC50 (Ustilaginoidea virens; microbial growth; 12 h): 0.0232 µg/mL (≈ 0.0555 µM)
C#Cc1cccc(O)c1C=NNC(=O)c1ccc(Br)cc1 — MIC80 (Aspergillus fumigatus; microbial growth; 48 h, pH 6.5): > 32 µg/mL
COc1ccc(C=NNC(=S)N[N+](=O)[O-])cc1OC — pIC50 (Leishmania major; parasite growth, MTT; 72 h, promastigote): 2.92
C#Cc1ccc(C=NNC(=O)c2ccc(Br)c(Br)c2)c(O)c1 — MIC80 (Aspergillus fumigatus; microbial growth; 48 h, pH 6.5): > 16 µg/mL
COC(=O)C1=C(C)NC(C)=C(C(=O)OC(C)(C)CN(C)CCC(c2ccccc2)c2ccccc2)C1c1cccc([N+](=O)[O-])c1 (stereo not drawn) — MIC (Aspergillus fumigatus; microbial growth, broth dilution; 48 h): > 250 µM
O=C(O)c1cn(C2CC2)c2cc(N3CCNCC3)c(F)cc2c1=O — MIC (Enterococcus faecalis; microbial growth; VRE; drug-resistant strain): < 1 µg/mL
O=[N+]([O-])NC(=S)NN=Cc1ccc(Br)cc1 — pIC50 (Leishmania major; parasite growth; J774.A1; 72 h, intracellular, amastigote): 3.37
C#Cc1ccc(C=NNC(=O)c2cc(Br)cc(Br)c2O)c(O)c1 — MIC80 (Aspergillus fumigatus; microbial growth; 48 h, pH 6.5): > 16 µg/mL
